Measured values from ChEMBL document CHEMBL1123979, “Structure-activity analysis of a class of orally active hydroxamic acid inhibitors of leukotriene biosynthesis” (J Med Chem, 1988).

Assays:
[1] = target: T1, Polyunsaturated fatty acid 5-lipoxygenase (Rattus norvegicus, UniProt P12527); experiment: In vitro inhibition of 5-lipoxygenase from RBL-1 cells; assay type: cell-based
T1 sequence (P12527 whole entry): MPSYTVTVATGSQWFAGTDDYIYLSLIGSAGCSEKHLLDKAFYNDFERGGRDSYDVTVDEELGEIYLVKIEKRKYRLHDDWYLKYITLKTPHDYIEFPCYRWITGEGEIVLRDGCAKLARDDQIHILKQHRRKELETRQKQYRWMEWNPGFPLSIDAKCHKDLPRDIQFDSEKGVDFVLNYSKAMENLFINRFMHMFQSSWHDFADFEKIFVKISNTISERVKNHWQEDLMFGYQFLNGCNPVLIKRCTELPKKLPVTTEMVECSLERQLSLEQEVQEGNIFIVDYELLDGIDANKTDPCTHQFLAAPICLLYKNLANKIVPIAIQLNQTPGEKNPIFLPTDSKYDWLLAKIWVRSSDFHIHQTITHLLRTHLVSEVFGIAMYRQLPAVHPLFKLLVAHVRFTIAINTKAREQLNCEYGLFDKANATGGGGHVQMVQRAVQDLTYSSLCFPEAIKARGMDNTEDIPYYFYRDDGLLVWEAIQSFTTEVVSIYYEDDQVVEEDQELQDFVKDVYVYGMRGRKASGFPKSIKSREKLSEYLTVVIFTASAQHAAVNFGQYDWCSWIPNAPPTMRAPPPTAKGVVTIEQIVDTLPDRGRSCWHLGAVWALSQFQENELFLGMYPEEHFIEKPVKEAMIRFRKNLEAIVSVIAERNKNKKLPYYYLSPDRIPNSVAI
Procedure, shortened: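 Enzyme source is the 20000g supernatant of RBL-1 cells, assayed for 5-lipoxygenase inhibition. IC50 is reported in µM with a range in parentheses.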

[2] = In vivo inhibition of biosynthesis of leukotriene in rat peritoneal anaphylaxis model at 200 umol/kg; assay type: functional
Procedure, shortened: (§1)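 Rats receive a single oral dose of 200 µmol/kg, and in vivo activity is measured 1 h after dosing in the peritoneal anaphylaxis model. The result is given as % inhibition of leukotriene biosynthesis or flagged as not significant.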

Rattus norvegicus = experiment: Plasma concentration 1 hr after oral administration of a dose of 200 uM/kg; assay type: functional, organism-based
Procedure, shortened: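 Rats are dosed orally at 200 µmol/kg, and plasma drug concentration is measured 1 h later. Values are the average ± range of two determinations, and the stated detection limit is 2.0 µM.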

[3] = In vivo inhibition of biosynthesis of leukotriene in rat peritoneal anaphylaxis model; assay type: functional
Procedure, shortened: (§2)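 Test compounds are given orally to rats in the peritoneal anaphylaxis model, and leukotriene biosynthesis is measured in vivo. ED50 is expressed in µmol/kg, with the range in parentheses and the mg/kg equivalent.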

[4] = In vivo Inhibition of biosynthesis of leukotriene in rat peritoneal anaphylaxis model; assay type: functional; procedure, shortened: as §2
[5] = In vivo inhibition of biosynthesis of leukotriene in rat peritoneal anaphylaxis model at 200 uM/Kg; assay type: functional; procedure, shortened: as §1
[6] = In vivo inhibition of biosynthesis of leukotriene in rat peritoneal anaphylaxis model at 200 mg/Kg; assay type: functional
[7] = In vivo inhibition of biosynthesis of leukotriene in rat peritoneal anaphylaxis model at 200 uMKg; assay type: functional; procedure, shortened: as §1
[8] = In vivo inhibition of biosynthesis of leukotriene in rat peritoneal anaphylaxis model; non significant at 200 umol/kg; assay type: functional; procedure, shortened: as §1
[9] = Rattus norvegicus, read-out: ED50

Compound: CC(=O)N(O)C(C)c1ccc(/C=C/c2ccccc2)cc1 (stereo not given)
- IC50 [1]: 290 nM

Compound: CCCCOc1ccc(C(CCCC)N(O)C(C)=O)cc1 (stereo not given)
- IC50 [1]: 570 nM
- inhibition in vivo at 200 µmol/kg [2]: < 40%

Compound: CCCCOc1ccc(CN(O)C(C)=O)cc1
- IC50 [1]: 1100 nM

Compound: CC(=O)N(O)C(C)c1ccc(OCc2ccccc2)cc1 (stereo in doubt; 5) [listing 1 of 2 here]
- Concentration (Rattus norvegicus): 70 µM

Compound: CC(=O)N(O)C(C)c1ccc(OCc2ccccc2)cc1 (stereo in doubt; 7)
- IC50 [1]: 370 nM

Compound: CCCCOc1ccc(C(C)N(O)C(C)=O)cc1 (stereo not given)
- IC50 [1]: 790 nM
- ED50 [3, 9]: 68 µmol/kg
- Concentration (Rattus norvegicus): 65.7 µM
- ED50 [4, 9]: 17 mg/kg

Compound: CC(=O)N(O)C(C)c1ccc(OC(C)c2ccccc2)cc1 (stereo not given)
- IC50 [1]: 500 nM
- ED50 [3, 9]: 92 µmol/kg
- Concentration (Rattus norvegicus): 106 µM
- ED50 [4, 9]: 28 mg/kg

Compound: CC(=O)N(O)C(C)c1ccc(Oc2ccccc2)cc1 (stereo not given)
- IC50 [1]: 370 nM
- ED50 [3, 9]: 47 µmol/kg
- Concentration (Rattus norvegicus): 52 µM
- ED50 [4, 9]: 12 mg/kg

Compound: CC(=O)N(O)C(C)c1ccc(OCc2c(C)cc(C)cc2C)cc1 (stereo not given)
- IC50 [1]: 620 nM
- Inhibition [5]: <40%

Compound: CC(=O)N(O)C(C)c1ccc(OCc2ccc3ccccc3n2)cc1 (stereo not given)
- IC50 [1]: 400 nM
- ED50 [3, 9]: 51 µmol/kg
- ED50 [4, 9]: 17 mg/kg

Compound: CC(=O)N(O)Cc1ccc(OCc2ccccc2)cc1
- IC50 [1]: 460 nM
- Concentration (Rattus norvegicus): 2.1 µM

Compound: CCCCOc1ccc(CCN(O)C(C)=O)cc1
- IC50 [1]: 380 nM
- inhibition in vivo at 200 µmol/kg [2]: < 40%

Compound: CCCCOc1ccc(C(C)N(O)C=O)cc1 (stereo not given)
- IC50 [1]: 1900 nM
- inhibition in vivo at 200 µmol/kg [2]: < 40%

Compound: CC(=O)N(O)C(C)c1ccc(OCCc2ccccc2)cc1 (stereo not given)
- IC50 [1]: 410 nM
- ED50 [3, 9]: 49 µmol/kg
- ED50 [4, 9]: 15 mg/kg

Compound: CCCCOc1ccc(C(C)N(O)C(=O)c2ccccc2)cc1 (stereo not given)
- IC50 [1]: 1300 nM
- inhibition in vivo at 200 µmol/kg [2]: < 40%

Compound: CC(=O)N(O)C(C)c1ccc(SCc2ccccc2)cc1 (stereo not given)
- IC50 [1]: 190 nM

Compound: CCCCOc1ccc(OCCN(O)C(C)=O)cc1
- IC50 [1]: 750 nM
- ED50 [3, 9]: 84 µmol/kg
- ED50 [4, 9]: 22 mg/kg

Compound: CC(=O)N(O)C(C)c1ccccc1OCc1ccccc1 (stereo not given)
- IC50 [1]: 760 nM
- inhibition in vivo at 200 mg/kg [6]: < 40%

Compound: CCCCOc1ccc(CCC(C)N(O)C(C)=O)cc1 (stereo not given)
- IC50 [1]: 360 nM
- ED50 [3, 9]: 120 µmol/kg
- ED50 [4, 9]: 35 mg/kg

Compound: CCCCOc1ccc(CCCN(O)C(C)=O)cc1
- IC50 [1]: 320 nM

Compound: CC(=O)N(O)C(C)c1ccc(OCc2ccccc2)cc1 (stereo in doubt; 5) [listing 2 of 2 here]
- ED50 [3]: 28 µM/kg
- ED50 [4]: 8 mg/kg

Compound: CCCCOc1cccc(C(C)N(O)C(C)=O)c1 (stereo not given)
- IC50 [1]: 390 nM

Compound: CC(C)C(=O)N(O)C(C)c1ccc(OCc2ccccc2)cc1 (stereo not given)
- IC50 [1]: 470 nM
- inhibition in vivo at 200 µmol/kg [2]: < 40%

Compound: CC(=O)N(O)C(C)c1ccc(OCc2ccncc2)cc1 (stereo not given)
- IC50 [1]: 2600 nM
- ED50 [3, 9]: 32 µmol/kg
- Concentration (Rattus norvegicus): 152 µM
- ED50 [4, 9]: 9 mg/kg

Compound: CC(c1ccc(OCc2ccccc2)cc1)N(O)C(=O)c1ccccc1 (stereo not given)
- IC50 [1]: 690 nM
- inhibition in vivo at 200 µmol/kg [2]: < 40%
- Concentration (Rattus norvegicus): < 2 µM

Compound: CC(=O)N(O)C(C)c1ccc(C(C)Oc2ccccc2)cc1 (stereo not given)
- IC50 [1]: 460 nM
- Inhibition [5]: 47%

Compound: CCCCOc1ccc(C(CC)N(O)C(C)=O)cc1 (stereo not given)
- IC50 [1]: 740 nM
- ED50 [3, 9]: 188 µmol/kg
- ED50 [4, 9]: 50 mg/kg

Compound: CC(=O)N(O)C(C)c1ccc(OC2c3ccccc3-c3ccccc32)cc1 (stereo not given)
- IC50 [1]: 4900 nM
- Inhibition [5]: <40%

Compound: CCCCOc1ccc(C(C)(C)N(O)C(C)=O)cc1
- IC50 [1]: 650 nM
- inhibition in vivo at 200 µmol/kg [2]: < 40%

Compound: CCCCOc1ccc(CC(C)N(O)C(C)=O)cc1 (stereo not given)
- Inhibition [7]: 74%
- IC50 [1]: 540 nM

Compound: CC(c1ccc(OCc2ccccc2)cc1)N(O)C=O (stereo not given)
- IC50 [1]: 940 nM
- Concentration (Rattus norvegicus): 2.3 µM
- inhibition in vivo at 200 µmol/kg [8]: < 40%

Compound: CC(=O)N(O)C(C)c1ccc(OC(c2ccccc2)C(C)C)cc1 (stereo not given)
- IC50 [1]: 610 nM
- Inhibition [5]: <40%
- Concentration (Rattus norvegicus): 10.7 µM

Compound: CC(=O)N(O)C(C)c1cccc(OCc2ccccc2)c1 (stereo not given)
- IC50 [1]: 330 nM
- ED50 [3, 9]: 68 µmol/kg
- ED50 [4, 9]: 19 mg/kg

Compound: CC(=O)N(O)C(c1ccc(OCc2ccccc2)cc1)C(C)C (stereo not given)
- IC50 [1]: 780 nM
- inhibition in vivo at 200 µmol/kg [2]: < 40%

Compound: CCCCOc1ccc(C(C(C)C)N(O)C(C)=O)cc1 (stereo not given)
- IC50 [1]: 880 nM
- Concentration (Rattus norvegicus): < 2 µM
